# According to ChEMBL document CHEMBL4732237, “Discovery of 4-alkoxy-2-aryl-6,7-dimethoxyquinolines as a new class of topoisomerase I inhibitors endowed with potent in vitro anticancer activity” (2021):
# Tests used:
# Assay type in all cases: functional
# Conditions in all cases: read-out: GI
# IGROV-1 = assay: Growth inhibition of human IGROV-1 cells at 10 uM incubated for 48 hrs by sulforhodamine B assay relative to control
# Method in brief: (§1)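 NCI-60 single-dose screen. Cells were grown in RPMI 1640 with 5% FBS and 2 mM L-glutamine and plated 24 h before drug addition. Compound was added at one concentration in DMSO-derived medium and incubated for 48 h at 37 °C in 5% CO2. Read-out was SRB protein stain at 515 nm. Result is percent growth versus the no-drug control and the time-zero cell count; values below 0 indicate lethality.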
# UO-31 = assay: Growth inhibition of human UO-31 cells at 10 uM incubated for 48 hrs by sulforhodamine B assay relative to control
# Method in brief: (§2)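 NCI one-dose screen across a 59-line panel. Cells were grown in RPMI 1640 with 5% FBS and 2 mM L-glutamine, plated and pre-incubated 24 h, then exposed to drug for 48 h at 37 °C, 5% CO2. Adherent cells were fixed with cold TCA (10% final), stained with 0.4% SRB in 1% acetic acid and read at 515 nm. Result is percent growth relative to no-drug control and time-zero cell count.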
# NCI-H322M = assay: Growth inhibition of human NCI-H322M cells at 10 uM incubated for 48 hrs by sulforhodamine B assay relative to control
# Method in brief: (§3)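 NCI one-dose screen. Cells grown in RPMI 1640 with 5% FBS and 2 mM L-glutamine, plated and incubated 24 h at 37 °C, 5% CO2. DMSO-dissolved drug added, then 48 h further incubation. Adherent cells fixed with cold TCA, suspension cells fixed after settling. Stained with 0.4% SRB, absorbance read at 515 nm. Reported as percent growth relative to no-drug control and time-zero cell number.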
# NCI-H522 = assay: Growth inhibition of human NCI-H522 cells at 10 uM incubated for 48 hrs by sulforhodamine B assay relative to control; method in brief: as §3
# PC-3 = assay: Growth inhibition of human PC-3 cells at 10 uM incubated for 48 hrs by sulforhodamine B assay relative to control; method in brief: as §3
# SK-OV-3 = assay: Growth inhibition of human SK-OV-3 cells at 10 uM incubated for 48 hrs by sulforhodamine B assay relative to control; method in brief: as §3
# TK-10 = assay: Growth inhibition of human TK-10 cells at 10 uM incubated for 48 hrs by sulforhodamine B assay relative to control; method in brief: as §2
# NCI-H460 = assay: Growth inhibition of human NCI-H460 cells at 10 uM incubated for 48 hrs by sulforhodamine B assay relative to control; method in brief: as §3
# UACC-257 = assay: Growth inhibition of human UACC-257 cells at 10 uM incubated for 48 hrs by sulforhodamine B assay relative to control; method in brief: as §2
# K562 = assay: Growth inhibition of human K562 cells at 10 uM incubated for 48 hrs by sulforhodamine B assay relative to control; method in brief: as §1
# SW-620 = assay: Growth inhibition of human SW-620 cells at 10 uM incubated for 48 hrs by sulforhodamine B assay relative to control; method in brief: as §2
# MDA-MB-468 = assay: Growth inhibition of human MDA-MB-468 cells at 10 uM incubated for 48 hrs by sulforhodamine B assay relative to control; method in brief: as §1
# KM12 = assay: Growth inhibition of human KM12 cells at 10 uM incubated for 48 hrs by sulforhodamine B assay relative to control; method in brief: as §1
# M14 = assay: Growth inhibition of human M14 cells at 10 uM incubated for 48 hrs by sulforhodamine B assay relative to control; method in brief: as §1
# MDA-MB-435 = assay: Growth inhibition of human MDA-MB-435 cells at 10 uM incubated for 48 hrs by sulforhodamine B assay relative to control; method in brief: as §1
# OVCAR-4 = assay: Growth inhibition of human OVCAR-4 cells at 10 uM incubated for 48 hrs by sulforhodamine B assay relative to control; method in brief: as §3
# SNB-75 = assay: Growth inhibition of human SNB-75 cells at 10 uM incubated for 48 hrs by sulforhodamine B assay relative to control; method in brief: as §3
# EKVX = assay: Growth inhibition of human EKVX cells at 10 uM incubated for 48 hrs by sulforhodamine B assay relative to control; method in brief: as §1
# MCF7 = assay: Growth inhibition of human MCF7 cells at 10 uM incubated for 48 hrs by sulforhodamine B assay relative to control; method in brief: as §1
# OVCAR-5 = assay: Growth inhibition of human OVCAR-5 cells at 10 uM incubated for 48 hrs by sulforhodamine B assay relative to control; method in brief: as §3
# OVCAR-8 = assay: Growth inhibition of human OVCAR-8 cells at 10 uM incubated for 48 hrs by sulforhodamine B assay relative to control; method in brief: as §3
# U-251 = assay: Growth inhibition of human U-251 cells at 10 uM incubated for 48 hrs by sulforhodamine B assay relative to control; method in brief: as §2
# HL-60(TB) = assay: Growth inhibition of human HL-60(TB) cells at 10 uM incubated for 48 hrs by sulforhodamine B assay relative to control
# Method in brief: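 NCI-60 one-dose screen: same culture, 48 h drug exposure and SRB read-out. Reported as percent growth relative to no-drug control and to time-zero cell number; 0–100 means growth inhibition, below 0 means lethality.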
# MOLT-4 = assay: Growth inhibition of human MOLT-4 cells at 10 uM incubated for 48 hrs by sulforhodamine B assay relative to control; method in brief: as §3
# NCI-H23 = assay: Growth inhibition of human NCI-H23 cells at 10 uM incubated for 48 hrs by sulforhodamine B assay relative to control; method in brief: as §3
# UACC-62 = assay: Growth inhibition of human UACC-62 cells at 10 uM incubated for 48 hrs by sulforhodamine B assay relative to control; method in brief: as §2
# HOP-62 = assay: Growth inhibition of human HOP-62 cells at 10 uM incubated for 48 hrs by sulforhodamine B assay relative to control; method in brief: as §1
# NCI/ADR-RES = assay: Growth inhibition of human NCI/ADR-RES cells at 10 uM incubated for 48 hrs by sulforhodamine B assay relative to control; method in brief: as §3
# SF-268 = assay: Growth inhibition of human SF-268 cells at 10 uM incubated for 48 hrs by sulforhodamine B assay relative to control; method in brief: as §3
# COLO 205 = assay: Growth inhibition of human COLO 205 cells at 10 uM incubated for 48 hrs by sulforhodamine B assay relative to control; method in brief: as §1
# SK-MEL-2 = assay: Growth inhibition of human SK-MEL-2 cells at 10 uM incubated for 48 hrs by sulforhodamine B assay relative to control; method in brief: as §3
# SNB-19 = assay: Growth inhibition of human SNB-19 cells at 10 uM incubated for 48 hrs by sulforhodamine B assay relative to control; method in brief: as §3
# SF-539 = assay: Growth inhibition of human SF-539 cells at 10 uM incubated for 48 hrs by sulforhodamine B assay relative to control; method in brief: as §3
# OVCAR-3 = assay: Growth inhibition of human OVCAR-3 cells at 10 uM incubated for 48 hrs by sulforhodamine B assay relative to control; method in brief: as §3
# RXF 393 = assay: Growth inhibition of human RXF 393 cells at 10 uM incubated for 48 hrs by sulforhodamine B assay relative to control; method in brief: as §3
# SR = assay: Growth inhibition of human SR cells at 10 uM incubated for 48 hrs by sulforhodamine B assay relative to control; method in brief: as §3
Structure (SMILES),inhibition of growth at 10 µM (IGROV-1) [%],inhibition of growth at 10 µM (UO-31) [%],inhibition of growth at 10 µM (NCI-H322M) [%],inhibition of growth at 10 µM (NCI-H522) [%],inhibition of growth at 10 µM (PC-3) [%],inhibition of growth at 10 µM (SK-OV-3) [%],inhibition of growth at 10 µM (TK-10) [%],inhibition of growth at 10 µM (NCI-H460) [%],inhibition of growth at 10 µM (UACC-257) [%],inhibition of growth at 10 µM (K562) [%],inhibition of growth at 10 µM (SW-620) [%],inhibition of growth at 10 µM (MDA-MB-468) [%],inhibition of growth at 10 µM (KM12) [%],inhibition of growth at 10 µM (M14) [%],inhibition of growth at 10 µM (MDA-MB-435) [%],inhibition of growth at 10 µM (OVCAR-4) [%],inhibition of growth at 10 µM (SNB-75) [%],inhibition of growth at 10 µM (EKVX) [%],inhibition of growth at 10 µM (MCF7) [%],inhibition of growth at 10 µM (OVCAR-5) [%],also measured
COc1cc2nc(-c3ccc(C(F)(F)F)cc3)cc(OCCN3CCOCC3)c2cc1OC,13,13,13,13,13,13,13,13,13,13,13,13,13,13,13,13,13,13,13,13,inhibition of growth at 10 µM (OVCAR-8): 13%; inhibition of growth at 10 µM (U-251): 13%; inhibition of growth at 10 µM (HL-60(TB)): 13%; inhibition of growth at 10 µM (MOLT-4): 13%; inhibition of growth at 10 µM (NCI-H23): 13%; inhibition of growth at 10 µM (UACC-62): 13%; inhibition of growth at 10 µM (HOP-62): 13%; inhibition of growth at 10 µM (NCI/ADR-RES): 13%; inhibition of growth at 10 µM (SF-268): 13%; inhibition of growth at 10 µM (COLO 205): 13%; inhibition of growth at 10 µM (SK-MEL-2): 13%; inhibition of growth at 10 µM (SNB-19): 13%; inhibition of growth at 10 µM (SF-539): 13%; inhibition of growth at 10 µM (OVCAR-3): 13%; inhibition of growth at 10 µM (RXF 393): 13%; inhibition of growth at 10 µM (SR): 13%
COc1cc2nc(-c3ccc(C(F)(F)F)cc3)cc(OCCN3CCCC3)c2cc1OC,13,13,13,13,13,13,13,13,13,13,13,13,13,13,13,13,13,13,13,13,inhibition of growth at 10 µM (OVCAR-8): 13%; inhibition of growth at 10 µM (U-251): 13%; inhibition of growth at 10 µM (HL-60(TB)): 13%; inhibition of growth at 10 µM (MOLT-4): 13%; inhibition of growth at 10 µM (NCI-H23): 13%; inhibition of growth at 10 µM (UACC-62): 13%; inhibition of growth at 10 µM (HOP-62): 13%; inhibition of growth at 10 µM (NCI/ADR-RES): 13%; inhibition of growth at 10 µM (SF-268): 13%; inhibition of growth at 10 µM (COLO 205): 13%; inhibition of growth at 10 µM (SK-MEL-2): 13%; inhibition of growth at 10 µM (SNB-19): 13%; inhibition of growth at 10 µM (SF-539): 13%; inhibition of growth at 10 µM (OVCAR-3): 13%; inhibition of growth at 10 µM (RXF 393): 13%; inhibition of growth at 10 µM (SR): 13%
COc1cc2nc(-c3ccc(Cl)cc3)cc(OCCN3CCCC3)c2cc1OC,3,3,3,3,3,3,3,3,3,3,3,3,3,3,3,3,3,3,3,3,inhibition of growth at 10 µM (OVCAR-8): 3%; inhibition of growth at 10 µM (U-251): 3%; inhibition of growth at 10 µM (HL-60(TB)): 3%; inhibition of growth at 10 µM (MOLT-4): 3%; inhibition of growth at 10 µM (NCI-H23): 3%; inhibition of growth at 10 µM (UACC-62): 3%; inhibition of growth at 10 µM (HOP-62): 3%; inhibition of growth at 10 µM (NCI/ADR-RES): 3%; inhibition of growth at 10 µM (SF-268): 3%; inhibition of growth at 10 µM (COLO 205): 3%; inhibition of growth at 10 µM (SK-MEL-2): 3%; inhibition of growth at 10 µM (SNB-19): 3%; inhibition of growth at 10 µM (SF-539): 3%; inhibition of growth at 10 µM (OVCAR-3): 3%; inhibition of growth at 10 µM (RXF 393): 3%; inhibition of growth at 10 µM (SR): 3%
COc1cc2nc(-c3ccsc3)cc(OCCCN3CCC(O)CC3)c2cc1OC,32,32,32,32,32,32,32,32,32,32,32,32,32,32,32,32,32,32,32,32,inhibition of growth at 10 µM (OVCAR-8): 32%; inhibition of growth at 10 µM (U-251): 32%; inhibition of growth at 10 µM (HL-60(TB)): 32%; inhibition of growth at 10 µM (MOLT-4): 32%; inhibition of growth at 10 µM (NCI-H23): 32%; inhibition of growth at 10 µM (UACC-62): 32%; inhibition of growth at 10 µM (HOP-62): 32%; inhibition of growth at 10 µM (NCI/ADR-RES): 32%; inhibition of growth at 10 µM (SF-268): 32%; inhibition of growth at 10 µM (COLO 205): 32%; inhibition of growth at 10 µM (SK-MEL-2): 32%; inhibition of growth at 10 µM (SNB-19): 32%; inhibition of growth at 10 µM (SF-539): 32%; inhibition of growth at 10 µM (OVCAR-3): 32%; inhibition of growth at 10 µM (RXF 393): 32%; inhibition of growth at 10 µM (SR): 32%
